Experimental data published in ChEMBL document CHEMBL5724801, “EUbOPEN Chemogenomics Library - Multiplex” (2024).
Where “and” joins values, the source holds several entries; their conditions need not be identical. Identical values can stand only once.

Test system: HEK-293T
Experiment: Multiplex assay against HEK293T
Format: toxicity, cell-based
Conditions: human
Method in brief: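 Live cells carried four stains from seeding: Hoechst33342, BioTracker Green Microtubule Cytoskeleton Dye, MitoTracker Red and Annexin V Alexa Fluor 680. They were imaged on a CQ1 microscope at 37°C and 5% CO2 after compound addition. Using CellPathfinder machine-learning gating, cells were split into Hoechst high-intensity objects or normal cells, normal cells into healthy, pyknosed or fragmented nuclei, and pyknosed cells into mitotic or apoptotic; tubulin, mitochondrial-mass and membrane-permeability phenotypes are per cents of healthy-nucleus cells.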

[1] = 12 h, 1 µM, compound concentration 1 uM
[2] = 12 h, 10 µM, compound concentration 10 uM
[3] = 24 h, 1 µM, compound concentration 1 uM
[4] = 24 h, 10 µM, compound concentration 10 uM
[5] = 48 h, 1 µM, compound concentration 1 uM
[6] = 48 h, 10 µM, compound concentration 10 uM

## COc1c(Nc2ccc(S(C)(=O)=O)nc2C)ncnc1OC1CCN(C(=O)OC(C)C)CC1 [ADP-597]
[1]
  Population Apoptotic (%): 29% and 38%
  Population Fragmented Nuclei (%): 5% and 4%
  Population Healthy Nuclei (%): 78% and 80%
  Population Hoechst High Intensity Objects (%): 6% and 3%
  Population Membrane Permeable-Phenotype (%): 0%
  Population Mitochondria Different-Phenotype (%): 47% and 62%
  Population Mitotic Cells (%): 70% and 62%
  Population Normal (%): 93% and 96%
  Population Pyknosed Nuclei (%): 16% and 14%
  Population Tubulin-Different-Phenotype (%): 36% and 25%
  Total Cell Count: 430 and 347
[2]
  Population Apoptotic (%): 47%
  Population Fragmented Nuclei (%): 7%
  Population Healthy Nuclei (%): 75% and 72%
  Population Membrane Permeable-Phenotype (%): 0%
  Population Mitochondria Different-Phenotype (%): 70% and 71%
  Population Mitotic Cells (%): 52%
  Population Normal (%): 91% and 74%
  Population Pyknosed Nuclei (%): 17% and 20%
  Population Tubulin-Different-Phenotype (%): 44% and 36%
  Total Cell Count: 302 and 238
[3]
  Population Apoptotic (%): 23% and 30%
  Population Fragmented Nuclei (%): 7% and 6%
  Population Healthy Nuclei (%): 81% and 84%
  Population Hoechst High Intensity Objects (%): 2% and 3%
  Population Membrane Permeable-Phenotype (%): 0% and 1%
  Population Mitochondria Different-Phenotype (%): 20% and 34%
  Population Mitotic Cells (%): 76% and 69%
  Population Normal (%): 97% and 96%
  Population Pyknosed Nuclei (%): 11% and 9%
  Population Tubulin-Different-Phenotype (%): 16% and 15%
  Total Cell Count: 587 and 447
[4]
  Population Apoptotic (%): 44% and 63%
  Population Fragmented Nuclei (%): 9% and 11%
  Population Healthy Nuclei (%): 74% and 71%
  Population Hoechst High Intensity Objects (%): 7% and 21%
  Population Membrane Permeable-Phenotype (%): 0%
  Population Mitochondria Different-Phenotype (%): 58% and 54%
  Population Mitotic Cells (%): 55% and 36%
  Population Normal (%): 92% and 78%
  Population Pyknosed Nuclei (%): 15% and 17%
  Population Tubulin-Different-Phenotype (%): 38% and 25%
  Total Cell Count: 355 and 300
[5]
  Population Apoptotic (%): 25% and 36%
  Population Fragmented Nuclei (%): 13%
  Population Healthy Nuclei (%): 78% and 77%
  Population Hoechst High Intensity Objects (%): 2% and 5%
  Population Membrane Permeable-Phenotype (%): 0% and 1%
  Population Mitochondria Different-Phenotype (%): 18% and 23%
  Population Mitotic Cells (%): 75% and 63%
  Population Normal (%): 97% and 94%
  Population Pyknosed Nuclei (%): 8% and 9%
  Population Tubulin-Different-Phenotype (%): 13% and 14%
  Total Cell Count: 924 and 590
[6]
  Population Apoptotic (%): 35% and 43%
  Population Fragmented Nuclei (%): 15% and 13%
  Population Healthy Nuclei (%): 73%
  Population Hoechst High Intensity Objects (%): 4% and 10%
  Population Membrane Permeable-Phenotype (%): 0%
  Population Mitochondria Different-Phenotype (%): 38% and 32%
  Population Mitotic Cells (%): 64% and 56%
  Population Normal (%): 95% and 89%
  Population Pyknosed Nuclei (%): 11% and 12%
  Population Tubulin-Different-Phenotype (%): 23% and 18%
  Total Cell Count: 494 and 392

## CC(=O)Nc1cccc2c1c(Sc1ccc(Cl)cc1)c(C)n2CC(=O)O [AZD1981]
[1]
  Population Apoptotic (%): 37% and 60%
  Population Fragmented Nuclei (%): 6% and 5%
  Population Healthy Nuclei (%): 81% and 80%
  Population Hoechst High Intensity Objects (%): 6% and 8%
  Population Membrane Permeable-Phenotype (%): 0%
  Population Mitochondria Different-Phenotype (%): 46% and 57%
  Population Mitotic Cells (%): 62% and 40%
  Population Normal (%): 93% and 91%
  Population Pyknosed Nuclei (%): 11% and 13%
  Population Tubulin-Different-Phenotype (%): 28% and 18%
  Total Cell Count: 405 and 314
[2]
  Population Apoptotic (%): 38% and 60%
  Population Fragmented Nuclei (%): 8% and 6%
  Population Healthy Nuclei (%): 78% and 77%
  Population Hoechst High Intensity Objects (%): 7% and 15%
  Population Membrane Permeable-Phenotype (%): 0%
  Population Mitochondria Different-Phenotype (%): 44% and 60%
  Population Mitotic Cells (%): 61% and 39%
  Population Normal (%): 92% and 84%
  Population Pyknosed Nuclei (%): 12% and 15%
  Population Tubulin-Different-Phenotype (%): 29% and 26%
  Total Cell Count: 403 and 318
[3]
  Population Apoptotic (%): 20% and 54%
  Population Fragmented Nuclei (%): 9% and 7%
  Population Healthy Nuclei (%): 80%
  Population Hoechst High Intensity Objects (%): 2% and 9%
  Population Membrane Permeable-Phenotype (%): 0%
  Population Mitochondria Different-Phenotype (%): 33% and 42%
  Population Mitotic Cells (%): 79% and 45%
  Population Normal (%): 97% and 90%
  Population Pyknosed Nuclei (%): 9% and 11%
  Population Tubulin-Different-Phenotype (%): 23% and 16%
  Total Cell Count: 568 and 398
[4]
  Population Apoptotic (%): 40% and 59%
  Population Fragmented Nuclei (%): 7% and 8%
  Population Healthy Nuclei (%): 79% and 81%
  Population Hoechst High Intensity Objects (%): 4% and 12%
  Population Membrane Permeable-Phenotype (%): 0%
  Population Mitochondria Different-Phenotype (%): 28% and 45%
  Population Mitotic Cells (%): 59% and 40%
  Population Normal (%): 95% and 87%
  Population Pyknosed Nuclei (%): 13% and 9%
  Population Tubulin-Different-Phenotype (%): 25% and 19%
  Total Cell Count: 526 and 387
[5]
  Population Apoptotic (%): 21% and 38%
  Population Fragmented Nuclei (%): 15% and 13%
  Population Healthy Nuclei (%): 78% and 79%
  Population Hoechst High Intensity Objects (%): 1% and 3%
  Population Membrane Permeable-Phenotype (%): 1%
  Population Mitochondria Different-Phenotype (%): 18% and 20%
  Population Mitotic Cells (%): 78% and 61%
  Population Normal (%): 98% and 96%
  Population Pyknosed Nuclei (%): 6%
  Population Tubulin-Different-Phenotype (%): 10% and 12%
  Total Cell Count: 908 and 570
[6]
  Population Apoptotic (%): 37% and 33%
  Population Fragmented Nuclei (%): 14% and 16%
  Population Healthy Nuclei (%): 78%
  Population Hoechst High Intensity Objects (%): 2% and 4%
  Population Membrane Permeable-Phenotype (%): 0%
  Population Mitochondria Different-Phenotype (%): 18% and 26%
  Population Mitotic Cells (%): 62% and 66%
  Population Normal (%): 97% and 95%
  Population Pyknosed Nuclei (%): 7% and 5%
  Population Tubulin-Different-Phenotype (%): 11%
  Total Cell Count: 751 and 556
